ChEMBL document CHEMBL1147929, “Synthesis and in vitro photodynamic activities of water-soluble fluorinated tetrapyridylporphyrins as tumor photosensitizers” (Bioorg Med Chem Lett, 2007)
Calls of active or inactive are those of the source. The rule behind the calls is not given here.

Tests used:
HeLa [1] = assay: Cytotoxicity in HeLa cells assessed as PDT-induced ROS generation after 2 hrs by flow cytometry; assay type: functional, cell-based; settings: Homo sapiens
Outline: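 HeLa cells exposed to porphyrins at […] for 2 h, then irradiated with visible light. Intracellular ROS probed with 2,7-dichlorofluorescin (DCF). DCF fluorescence read by flow cytometry after 2 h of porphyrin treatment. Untreated cells served as baseline.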

HeLa [2] = assay: Phototoxicity against HeLa cells assessed as photo-induced growth inhibition after 48 hrs by MTT assay; assay type: functional, cell-based, Homo sapiens
Outline: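 HeLa cells pre-incubated 1 h with a range of porphyrin concentrations. Without washing, cells were irradiated 1 h with a fluorescent lamp (530–620 nm; 0.44 mW/cm², 1.6 J/cm²). They were then incubated 48 h at 37 °C, and survival fraction was read by MTT. Non-irradiated cells served as dark controls.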

HeLa [3] = assay: Induction of apoptosis in HeLa cells assessed as accumulation at subG1 phase by FACS flow cytometry; assay type: functional, cell-based; settings: Homo sapiens
Outline: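 HeLa cells treated with 0, 4.6, 9.2, 18.4, 27.6 or 36.8 μM porphyrin, then stained with propidium iodide. The sub-G1 population was measured from DNA content histograms by FACS flow cytometry and taken as apoptotic cells. Values are means ± S.D.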

[4] = Homo sapiens, HeLa, light or radiation study, 48 h

| SMILES | Activity (HeLa [1]) | IC50 (HeLa [2]; [4]) [nM] | Activity (HeLa [3]) | IC50 (HeLa [2]; hela) [nM] |
| --- | --- | --- | --- | --- |
| C[n+]1ccc(-c2c3nc(c(-c4cc[n+](C)cc4)c4ccc([nH]4)c(-c4cc[n+](C)cc4)c4ccc([nH]4)c(-c4cc[n+](C)cc4)c4nc2C=C4)C=C3)cc1 | Active |  |  |  |
| C[n+]1ccc(-c2c3nc(c(-c4cc[n+](C)cc4F)c4ccc([nH]4)c(-c4cc[n+](C)cc4F)c4nc(c(-c5cc[n+](C)cc5F)c5ccc2[nH]5)C=C4)C=C3)c(F)c1 | Active | 40000 | Dose-dependent effect |  |
| C[n+]1cccc(-c2c3nc(c(-c4ccc[n+](C)c4F)c4ccc([nH]4)c(-c4ccc[n+](C)c4F)c4nc(c(-c5ccc[n+](C)c5F)c5ccc2[nH]5)C=C4)C=C3)c1F | Active |  | Dose-dependent effect | 1100 |
| C[n+]1ccc(-c2c3nc(c(-c4cc[n+](C)cc4)c4ccc([nH]4)c(-c4cc[n+](C)cc4)c4nc(c(-c5cc[n+](C)cc5)c5ccc2[nH]5)C=C4)C=C3)cc1 |  | 3000 |  |  |
| C[n+]1cc(F)c(-c2c3nc(c(-c4c(F)c[n+](C)cc4F)c4ccc([nH]4)c(-c4c(F)c[n+](C)cc4F)c4nc(c(-c5c(F)c[n+](C)cc5F)c5ccc2[nH]5)C=C4)C=C3)c(F)c1 | Active |  |  | 870 |
